According to ChEMBL document CHEMBL3797154, “Design and Synthesis of 1-((1,5-Bis(4-chlorophenyl)-2-methyl-1H-pyrrol-3-yl)methyl)-4-methylpiperazine (BM212) and N-Adamantan-2-yl-N'-((E)-3,7-dimethylocta-2,6-dienyl)ethane-1,2-diamine (SQ109) Pyrrole Hybrid Derivatives: Discovery of Potent Antitubercular Agents Effective against …” (J Med Chem, 2016):
Converted amounts (≈) assume the structure as drawn. The source made the active and inactive calls. The calls are words filed in the database; no cut-off is given here.

Tests used:
[1] = Cytotoxic activity against human THP1 cells assessed as reduction in cell viability incubated for 48 hrs by […] based assay; design: species or system THP-1; settings: for GI50: thp-1, 48 h; for GI50 at 48 h: THP1 cells
Procedure, shortened: (§1)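 RAW264.7 or THP-1 cells were grown in RPMI-1640 with 10% FBS and seeded at 10^5 cells/mL. Compound was two-fold serially diluted from a 50 mg/mL stock, with a solvent-control row. Plates were held 48 h at 37 °C in 5% CO2. Wells were washed twice with PBS, with centrifugation between washes for THP-1, then given fresh RPMI plus 0.01% […]. After overnight incubation, fluorescence was read at 560/590 nm and GIC50 derived.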

[2] = tested on: Mycobacterium tuberculosis; experiment: Antimycobacterial activity against Mycobacterium tuberculosis mc'2-7000x assessed as inhibition of mycobacterial growth; format: functional
[3] = tested on: Mycobacterium tuberculosis; experiment: Antimycobacterial activity against Mycobacterium tuberculosis mc'2-7000x assessed as inhibition of mycobacterial growth at 500 ug/ml; format: functional, organism-based
[4] = tested on: Mycobacterium tuberculosis; experiment: Antimycobacterial activity against Mycobacterium tuberculosis H37Rv ATTC 27294 assessed as inhibition of mycobacterial growth incubated for 7 days; format: functional
Procedure, shortened: (§2)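 MIC by HT-SPOTi on Middlebrook 7H10 agar with 0.05% (v/v) glycerol and 10% (v/v) OADC in 96-well format. Compounds dissolved at 50 mg/mL (stock), two-fold serial dilutions, final 500-0.5 µg/mL. Each well spotted with 2 µL early-to-midlog culture (2x10^3 CFU), incubated at 37 °C until distinct spots in control wells. DMSO-only and isoniazid controls; triplicate.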

[5] = tested on: Mycolicibacterium aurum; experiment: Inhibition of multidrug resistance efflux pump in Mycobacterium aurum ATCC 23366 assessed as inhibition of ethidium bromide efflux by measuring relative fluorescence units for ethidium bromide accumulation at 1/4 times MIC incubated for 60 mins by fluorimetric assay
Procedure, shortened: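 Whole-cell efflux assay: early-log cells (OD600 ~0.8) adjusted to OD600 0.4, washed into PBS; 4-6x10^7 bacteria/mL with 0.4% glucose, 0.5 mg/L ethidium bromide substrate and compound at 1/4x MIC. Fluorescence ex 544/em 590 nm at 37 °C every minute for 60 min; accumulation scored 0-4 by relative fluorescence bands. Verapamil positive, PBS negative control.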

[6] = tested on: Mycolicibacterium smegmatis; experiment: Antimycobacterial activity against Mycobacterium smegmatis str. MC2 155 ATCC 700084 assessed as inhibition of mycobacterial growth incubated for 24 hrs by MABA method; format: functional; settings: MC2 155 ATCC 700084, 24 h
[7] = tested on: Mycolicibacterium aurum; experiment: Antimycobacterial activity against Mycobacterium aurum ATCC 23366 assessed as inhibition of mycobacterial growth incubated for 4 days; format: functional
Procedure, shortened: (§3)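 HT-SPOTi agar dilution: two-fold serial dilutions of compound were mixed into Middlebrook 7H10 agar with 0.05% glycerol and 10% OADC, giving a final range of 500–0.5 µg/mL. Each well was spotted with 2x10^3 CFU of early-to-mid-log culture. Plates were incubated at 35 or 37 °C until spots appeared in control wells. Controls were DMSO-only and isoniazid. The MIC was read, in triplicate.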

[8] = tested on: Mycobacterium tuberculosis; experiment: Antimicrobial activity against Mycobacterium tuberculosis; format: functional
[9] = tested on: Mycobacterium tuberculosis; experiment: Antimycobacterial activity against Mycobacterium tuberculosis H37Rv ATTC 27294 assessed as inhibition of mycobacterial growth at 500 ug/ml incubated for 7 days; format: functional, organism-based; procedure, shortened: as §2
[10] = Cytotoxic activity against mouse RAW264.7 cells assessed as reduction in cell viability incubated for 48 hrs by […] based assay; procedure, shortened: as §1
[11] = tested on: Mycolicibacterium aurum; experiment: Antimycobacterial activity against Mycobacterium aurum ATCC 23366 assessed as inhibition of mycobacterial growth at 500 ug/ml incubated for 4 days; format: functional, organism-based; procedure, shortened: as §3
[12] = Selectivity index, ratio of GIC50 for cytotoxicity against human THP1 cells to MIC for Mycobacterium tuberculosis H37Rv ATTC 27294; format: toxicity, cell-based, THP-1; settings: read-out: Selectivity Index
Procedure, shortened: (§4)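 SI = GIC50 / H37Rv MIC (agar spot assay). GIC50 from cells in RPMI-1640 + 10% FBS, 37 °C, 5% CO2; 10^5 cells/mL added to two-fold compound dilutions from 50 mg/mL stock, solvent control row. 48 h exposure, washes (THP-1 centrifuged), fresh medium plus 0.01% […], overnight; fluorescence ex 560/em 590 nm.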

[13] = Selectivity index, ratio of GIC50 for cytotoxicity against mouse RAW264.7 cells to MIC for Mycobacterium tuberculosis H37Rv ATTC 27294; format: toxicity, cell-based; settings: read-out: Selectivity Index; procedure, shortened: as §4

SMILES | GI50 [1] | MIC [2] | growth inhibition (GI) [3] | MIC ([4]; H37Rv ATTC 27294, 168 h) [µg/mL] | Activity [5] [RFU] | MIC [6] [µg/mL] | MIC ([7]; ATCC 23366, 96 h) [µg/mL] | MIC [8] [µM] | growth inhibition (GI) [9] | GI50 at 48 h [1] [µg/mL] | MIC [7] | GI50 at 48 h [10] [µg/mL] | growth inhibition (GI) [11] | MIC [4] | selectivity ratio [12] | selectivity ratio [13]
NNC(=O)c1ccncc1 [ISONIAZID] | Not Active | inactive | inactive | 0.24 (≈ 1.75 µM) |  |  |  |  |  |  |  |  |  |  |  | 
CC(C)=CCC/C(C)=C/CNCCNC1C2CC3CC(C2)CC1C3 (stereo not drawn) [SQ109] | Not Active | 2 µg/mL (≈ 6.05 µM) |  | 0.51 (≈ 1.54 µM) | 2 | 4 (≈ 12.1 µM) | 7.8 (≈ 23.6 µM) | 0.5 (≈ 0.165 µg/mL) |  |  |  |  |  |  |  | 
Cc1cc(CNOCc2ccccc2)c(C)n1-c1ccc(Cl)cc1 |  | > 64 µg/mL |  |  | 2 | > 64 |  |  | inactive | 67 (≈ 197 µM) | inactive | 133 (≈ 390 µM) | inactive | inactive |  | 
Cc1cc(/C=N\OCc2ccccc2)c(C)n1-c1ccc(F)cc1 |  | inactive | inactive | 25 (≈ 77.5 µM) |  |  |  |  |  |  |  |  |  |  |  | 
Cc1cc(CNOCc2ccccc2)c(C)n1-c1ccc(F)cc1 |  | > 64 µg/mL |  | > 125 | 4 | > 64 |  |  |  | 292 (≈ 900 µM) | inactive | 123 (≈ 379 µM) | inactive |  | < 2.3 | < 1
